Shown are actives, neighbours in structure and some others; about 2.1% of the full set was active somewhere.
SR-BI HDL uptake = inhibitors of mouse SR-BI mediated HDL lipid uptake | Q61009 | 0.96% of 320,000 active | inhibition, % at 12.5 µM | ldlA[mSR-BI] CHO cells, DiI-HDL uptake fluorescence, 3 h | AID 488896;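 active = mean replicate inhibition of at least 70% and a set share of replicates each scoring 70 or more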;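 note: 0% = median of neutral control wells and 100% = median of positive control wells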
Target sequence (Q61009 whole entry, looked up): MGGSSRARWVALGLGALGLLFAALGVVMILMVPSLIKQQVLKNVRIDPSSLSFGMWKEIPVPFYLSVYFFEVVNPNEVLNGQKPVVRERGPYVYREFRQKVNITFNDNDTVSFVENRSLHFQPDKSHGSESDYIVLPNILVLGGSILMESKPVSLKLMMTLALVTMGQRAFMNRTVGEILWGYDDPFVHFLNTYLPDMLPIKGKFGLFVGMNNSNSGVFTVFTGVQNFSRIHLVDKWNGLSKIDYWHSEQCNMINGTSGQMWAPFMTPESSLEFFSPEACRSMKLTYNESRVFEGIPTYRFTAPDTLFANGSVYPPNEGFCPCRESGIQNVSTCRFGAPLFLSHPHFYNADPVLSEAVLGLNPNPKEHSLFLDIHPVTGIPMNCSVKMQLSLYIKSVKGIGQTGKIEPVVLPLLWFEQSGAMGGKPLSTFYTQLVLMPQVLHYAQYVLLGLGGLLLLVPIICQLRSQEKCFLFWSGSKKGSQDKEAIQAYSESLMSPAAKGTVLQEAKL
CAL PDZ FP-1 = human CAL PDZ-peptide interaction inhibition; purified CAL PDZ, TMR-peptide fluorescence polarization, 1 h; inhibition, % at 20 µM; 0.02% of 330,000 active;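 active = highest replicate inhibition of at least 40%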;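 note: plate controls were DMSO neutral control wells for no effect and unlabeled competitor peptide control wells for full effect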
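Material – purified CerCALP PDZ construct · Detection – FP readout, S and P plane fluorescence · Measure – percent inhibition from loss of millipolarization · Controls – unlabelled peptide for full inhibition, DMSO wells as neutral · Probe or stimulus – TMR-labelled reporter peptide T*-PRC34 bound in PDZ groove · Times – 1 h at RT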
miR122 inh = inhibitors of miR-122 in Huh7 cells | activation (reporter increase), % at 12.5 µM | 0.3% of 340,000 active | Huh7 miR-122 Renilla luciferase sensor, 48 h; neutral wells = 0, positive control = 100;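 active = mean replicate activation score at least 90 and every replicate individually at or above 90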;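 note: higher luciferase means less miR-122 activity so hits act as miR-122 inhibitors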
ARNT-TACC3 inh = disruptors of human ARNT/TACC3 interaction; Q9Y6A5; AlphaScreen His-ARNT PAS-B/GST-TACC3 binding, luminescence; TACC3 fragment carries E629A point mutation; inhibition, % at 9.99 µM; 0.66% of 390,000 active;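 active = mean inhibition of replicates at least 50% and at least half of replicates each reaching 50%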;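 note: 0% = complete ARNT plus TACC3 wells and 100% = ARNT alone without TACC3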
CAL PDZ FP-2 = blocks peptide binding to the human CAL PDZ domain; inhibition, % at 24.9 µM; AID 602252; purified CAL PDZ, TMR-peptide fluorescence polarization, 1 h; Q9HD26; 0.92% of 300,000 active;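 active = mean inhibition of at least 30% with at least half of replicates also reaching 30%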;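 note: 0% = DMSO neutral control and 100% = excess unlabeled competitor peptide PRC23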
SR-BI uptake up = activators of SR-BI mediated HDL lipid uptake | CHO ldlA[mSR-BI] cells, DiI-HDL uptake fluorescence, 3 h; 100 = double the neutral-control signal | activation, % at 12.5 µM | 0.096% of 320,000 active | AID 504775;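 active = mean replicate activation of at least 60% and every replicate at or above 60%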;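 note: 0% = median plate neutral-control signal and 100% = twice that signal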
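Test system: SR-BI-overexpressing, LDLR-lacking CHO cells; Medium: Ham's F12 with 0.5% BSA, HEPES 25 mM, pH 7.4; Schedule: 3 h, 37 °C; Technique: bottom-read fluorescence, 550/595 nm.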
AlphaScreen ctr = interferes with AlphaScreen signal, flagging false ARNT-TACC3 hits; shares compounds with ARNT-TACC3 inh; His-ARNT PASB-GST AlphaScreen artifact counter-screen, luminescence; AC50, µM (top dose mostly 68 µM), for inactives: at the highest dose activity change, negative = signal decrease; 50% of 1,200 active; AID 651705;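 active = every separate test run was called active for a drop in luminescence, with AC50 within twice the top valid dose, actives reach about 71 µM in these data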
* = called active by the depositor; / = not tested or not shown; + = active, no number; [ ] = dose if it differs, or a comment.

SMILES	SR-BI HDL uptake	CAL PDZ FP-1	miR122 inh	ARNT-TACC3 inh	CAL PDZ FP-2	SR-BI uptake up	AlphaScreen ctr
NC(=O)c1cccc2ccccc12	/	-1	-1	-3	4	/	/
CN1CCN(C(=O)C[C@@H]2C[C@H]3c4cc(NC(=O)Nc5ccccc5)ccc4O[C@H]3[C@@H](CO)O2)CC1	/	/	10[16.7 µM]	-2	/	/	/
O=C(N/N=C1/CCS(=O)(=O)c2ccc(F)cc21)c1ccccn1	-12	-1	/	52*	/	12	-5%
CN(C)CCNC(=O)c1cc(-c2ccccc2)on1	/	/	/	/	/	/	-1%[38 µM]
O=C(/C=C/c1cccc(Cl)c1)Nc1ncccn1	-33	-1	/	-1	-2	33	/
CC1CCN(C(=O)COC(=O)c2ccc([N+](=O)[O-])o2)CC1	-38	1	/	18*	2	38	-5%
O=C(C[C@H]1C[C@@H]2c3cc(NC(=O)Nc4ccccc4)ccc3O[C@@H]2[C@@H](CO)O1)NCc1cccc(F)c1	/	/	0[16.7 µM]	2	/	/	/
O=C(N[C@H]1CC[C@@H](CCn2cc(-c3ccccn3)nn2)O[C@@H]1CO)c1ccncc1	/	/	/	66*	/	/	31µM*
O=S(=O)(N[C@H]1CC[C@H](CCn2cc(-c3ccccn3)nn2)O[C@@H]1CO)c1cccc(Cl)c1	/	/	4[16.7 µM]	109*	/	/	49µM*
C[C@H]1CN([C@@H](C)CO)C(=O)c2cc(-c3ccccc3F)cnc2O[C@@H]1CN(C)C(=O)C1CC1	/	/	3[16.7 µM]	3	/	/	/
COc1cc(C2Nc3ccccc3C(=O)N2NS(C)(=O)=O)c([N+](=O)[O-])cc1OC (stereo not drawn)	-15	/	/	+	-6	15	-11%
CCN(CC)S(=O)(=O)c1cc(NS(=O)(=O)c2ccccc2)ccc1C	-11	-1	/	8	-1	11	/
Cc1ccc(C)c(OCC(=O)Nc2ccc3c(c2)OCO3)c1	/	-1	/	0	-3	/	/
Cc1ccc(-c2nc(C)sc2CC(=O)NCc2ccco2)cc1	49	-1	0	+	1	-49	-12%
CC=Cc1ccc2n(c1=O)C[C@H]1[C@H](CO)[C@@H](C(=O)N[C@@H](C)c3ccccc3)[C@@H]2N1CC (mixture of isomers)	/	/	/	2	/	/	/
COc1cc(/C=N/NC(=O)c2cncc(Br)c2)cc([N+](=O)[O-])c1O	120*	0	-15	58*	-9	-120	36µM*
Cc1ccc(C2=CSC3=NS(=O)(=O)CCN23)cc1	9	1	/	50*	-4	-9	-8%
Oc1ccc(Cn2ccnc2)c2cccnc12	7	0	6	58*	6	-7	6.2µM*
Nc1ccc2nc(-c3ccccn3)[nH]c2c1	-22	0	-10	46*	0	22	45µM*
CCC(=O)N1C[C@H]2[C@@H](c3ccccc31)[C@H](CO)N2C(=O)Nc1ccccc1	/	/	25[16.7 µM]	-17	/	/	/
COc1ccccc1CNC(=O)CSc1ccc(-c2ccccn2)nn1	/	-1	/	73*	1	/	59µM*
O=C(Nc1ccc(N2CCOCC2)cc1)c1cc(-c2ccncc2)nc2ccccc12	62	-1	0	-7	23	-62	/
Cc1noc(C)c1NC(=O)N[C@@H]1C=C[C@H](CC(=O)NCc2ccc(Cl)c(Cl)c2)O[C@H]1CO	/	/	/	-14	/	/	/
O=c1cc(CSc2ccc(Cl)cc2)nc(-c2ccccn2)[nH]1	7	0	/	61*	-5	-7	53µM*
O=C(Nc1cccc(F)c1)N1CCCCN2[C@H](CO)[C@@H](c3ccc(C#CC4CC4)cc3)[C@H]2C1	/	/	-12[16.7 µM]	7	/	/	/
